The nature of series [1]: Antioxidant activity assessed as DPPH free radical scavenging activity after 30 mins by spectrophotometric assay. In kind it is physicochemical. The method, boiled down: (§1)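 Test samples at 25, 50 and 100 μg/mL in methanol, 1 mL added to 4 mL of 0.004% (w/v) methanolic DPPH. Scavenging expressed as percent inhibition relative to a control with all reagents except test compound. Ascorbic acid served as reference antioxidant.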
A general note: Loss of DPPH colour is used to gauge radical scavenging.

The nature of series [2]: Antioxidant activity assessed as DPPH free radical scavenging activity at 25 ug/ml after 30 mins by spectrophotometric assay. Particulars: 0.5 h. It counts as physicochemical. The method in brief: as §1
A short description of series [3]: Antioxidant activity assessed as DPPH free radical scavenging activity at 50 ug/ml after 30 mins by spectrophotometric assay. In kind it is physicochemical. Particulars: 0.5 h. The method, boiled down: as §1
The nature of series [4]: Antioxidant activity assessed as DPPH free radical scavenging activity at 100 ug/ml after 30 mins by spectrophotometric assay. In kind it is physicochemical. Particulars: 0.5 h. The method in brief:
as §1

The test system of series [5] is MDA-MB-231. The series is described as follows: Cytotoxicity against human MDA-MB-231 cells assessed as growth inhibition after 48 hrs by MTT assay. In kind it is functional, cell-based. The settings on record: MDA-MB-231, 48 h. The method, boiled down: (§2)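 MTT colorimetric assay in 96-well plates. Cells exposed to compounds for 48 h, then tetrazolium reduction to formazan was read as absorbance. IC50 taken from plotted dose–response curves. Values are mean ± SD of three independent experiments. Doxorubicin served as positive control.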
(In general: Tetrazolium assays rely on reduction of a dye to a coloured formazan, in cell work by metabolically active cells.)

The subject of series [6] is Vero. Put plainly: Cytotoxicity against African green monkey Vero cells assessed as growth inhibition after 48 hrs by MTT assay. In kind it is cell-based. Particulars: Chlorocebus sabaeus. The method, boiled down:
as §2

One may read the IC50 as the concentration needed to halve the response being measured.

Values after ≈ are worked out from the molar mass of the structure shown.

Turning to `O=C1O[C@H]([C@@H](O)CO)C(O)=C1O` [ASCORBIC ACID], the IC50 in series [1] came out at 15.17 µg/mL (≈ 86.1 µM). Further, the results for the “inhibition (INH)” value in series [2], in series [3] and in series [4] were 82.39%, 83.52% and 87.22%, respectively.

For the compound `COc1cccc2c1C(=O)c1c(O)c3c(c(O)c1C2=O)C[C@@](O)(C(=O)CO)C[C@@H]3O[C@H]1C[C@H](N)[C@H](O)[C@H](C)O1` [DOXORUBICIN], the IC50 in series [5] was 910 nM; in series [6], greater than 100 µM.

Values taken from ChEMBL document CHEMBL3739266, “Synthesis and pharmacological evaluation of some new fluorine containing hydroxypyrazolines as potential anticancer and antioxidant agents” (Eur J Med Chem, 2015).
